In ChEMBL document CHEMBL1158555, “Structure-activity relationships of bioisosteric replacement of the carboxylic acid in novel androgen receptor pure antagonists” (Bioorg Med Chem, 2010):
Activity calls are given as the source filed them. The rule behind the calls is not given here.

Legend:
Androgen receptor = molecular target: T1, Androgen receptor (Homo sapiens, UniProt P10275); assay: Displacement of [3H]mibolerone from human AR expressed in CHO-K1 cells after 2 hrs by scintillation counting; assay type: cell-based
T1 sequence (P10275 whole entry): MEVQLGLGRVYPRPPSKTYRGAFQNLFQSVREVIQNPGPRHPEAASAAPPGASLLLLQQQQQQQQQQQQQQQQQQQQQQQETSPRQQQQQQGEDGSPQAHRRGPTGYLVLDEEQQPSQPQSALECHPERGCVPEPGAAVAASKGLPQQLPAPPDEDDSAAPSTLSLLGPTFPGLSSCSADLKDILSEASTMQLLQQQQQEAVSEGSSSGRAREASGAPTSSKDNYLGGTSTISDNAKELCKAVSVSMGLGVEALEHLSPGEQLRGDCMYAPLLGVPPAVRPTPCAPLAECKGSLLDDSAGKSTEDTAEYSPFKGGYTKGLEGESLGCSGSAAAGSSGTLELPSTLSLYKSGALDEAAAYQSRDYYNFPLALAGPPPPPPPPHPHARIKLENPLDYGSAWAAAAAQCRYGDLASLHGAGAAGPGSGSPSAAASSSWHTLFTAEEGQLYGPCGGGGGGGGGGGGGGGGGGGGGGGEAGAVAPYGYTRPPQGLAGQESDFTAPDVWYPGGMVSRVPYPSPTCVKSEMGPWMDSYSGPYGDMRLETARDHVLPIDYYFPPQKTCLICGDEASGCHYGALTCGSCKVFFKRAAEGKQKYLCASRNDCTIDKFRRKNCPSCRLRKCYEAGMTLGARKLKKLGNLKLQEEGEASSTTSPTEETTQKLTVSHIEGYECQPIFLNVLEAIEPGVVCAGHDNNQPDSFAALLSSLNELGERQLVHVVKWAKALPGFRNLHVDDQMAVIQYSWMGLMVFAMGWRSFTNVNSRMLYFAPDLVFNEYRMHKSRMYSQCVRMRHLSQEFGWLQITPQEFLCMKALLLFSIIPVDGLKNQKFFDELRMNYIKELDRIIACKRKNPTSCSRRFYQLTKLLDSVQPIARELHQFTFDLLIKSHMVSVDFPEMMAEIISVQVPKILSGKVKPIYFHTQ

[1] = molecular target: T2, Androgen receptor (Homo sapiens) (UniProt P10275); assay: Agonist activity at AR in human LNCAP cells assessed as effect on cell proliferation after 6 days; assay type: functional, cell-based
T2 sequence (whole entry): T1 sequence (P10275 whole entry)
In short: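 LNCaP cells were pre-starved and plated in phenol red-free RPMI 1640 with 5% DCC-FBS. After overnight attachment, test compound was added without R1881 for 6 days. Proliferation was read by MTS (CellTiter 96 AQueous One). Agonism was scored +/− from the growth dose-response curve.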

[2] = molecular target: T2, Androgen receptor (Homo sapiens); details: HeLa
[3] = molecular target: T2, Androgen receptor (Homo sapiens); details: HeLa; remark: listed apart in the source
[4] = Metabolic stability in human liver microsomes assessed as compound remaining at […] after 15 mins by LC-MS/MS analysis; assay type: ADME, Microsome; details: read-out: Stability
Mus musculus = species: Mus musculus; assay: Antiandrogenic activity in castrated mouse assessed as reduction in testosterone-induced wet weight gain of seminal vesicle; assay type: functional
LNCaP = assay: Antitumor activity against human LNCAP cells xenografted in po dosed SCID mouse assessed as inhibition of tumor growth administered once daily in seven cycles of 5 days on and 2 days off schedule; assay type: functional, organism-based
In short: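 LNCaP cells (2×10^6) were injected subcutaneously into 6-week-old male SCID mice. At tumour size 90–400 mm³, mice were randomised and dosed orally in 5% gum arabic at 10 mL/kg body weight. Dosing ran as seven cycles of 5 days on, 2 days off, with n = 6 per group.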

Row | Compound | IC50 (Androgen receptor) [nM] | Activity [1] | EC5 [2] [µM] | EC5 [3] [µM] | remaining [4] [%] | ED50 (Mus musculus) [mg/kg] | inhibition (LNCaP)
1 | CC1(C)C(=O)N(c2ccc(C#N)c(C(F)(F)F)c2)C(=S)N1CCCNC(N)=O | 800 | inactive | 0.65 | 0.35 |  |  | 
2 | CC1(C)C(=O)N(c2ccc(C#N)c(C(F)(F)F)c2)C(=S)N1CCCCS(N)(=O)=O | > 1000 | inactive | > 10 | > 10 |  |  | 
3 | CC1(C)C(=O)N(c2ccc(C#N)c(Cl)c2)C(=S)N1CCCS(N)(=O)=O | 440 | inactive |  |  | 100 | 10 | Dose-dependent effect
4 | CC1(C)C(=O)N(c2ccc(C#N)c(C(F)(F)F)c2)C(=S)N1CCS(N)(=O)=O | 770 | inactive | > 10 | 7.2 |  |  | 
5 | Cc1c(N2C(=O)C(C)(C)N(CCCS(N)(=O)=O)C2=S)ccc(C#N)c1C(F)(F)F | 260 | Active |  | 2 | 89 |  | 
6 | CN(C)S(=O)(=O)CCCN1C(=S)N(c2ccc(C#N)c(C(F)(F)F)c2)C(=O)C1(C)C | 80 | Active | 0.11 |  |  |  | 
7 | CN1C(=S)N(c2ccc(C#N)c(C(F)(F)F)c2)C(=O)C1(C)C | 15 | Active | < 0.001 | 8e-05 |  |  | 
8 | CC1(C)C(=O)N(c2ccc(C#N)c(C(F)(F)F)c2)C(=S)N1CCCNS(N)(=O)=O | > 1000 | inactive | > 10 | > 10 |  |  | 
9 | CNS(=O)(=O)CCCN1C(=S)N(c2ccc(C#N)c(C(F)(F)F)c2)C(=O)C1(C)C | 170 | inactive | > 10 | 1.4 |  |  | 
10 | CC1(C)C(=O)N(c2ccc(C#N)cc2)C(=S)N1CCCS(N)(=O)=O | > 5000 |  |  | > 10 | 92 |  | 
11 | CC1(C)C(=O)N(c2ccc(C#N)c(C(F)(F)F)c2)C(=S)N1CCCc1nnn[nH]1 | > 1000 | inactive | > 10 |  |  |  | 
12 | COc1cc(N2C(=O)C(C)(C)N(CCCS(N)(=O)=O)C2=S)ccc1C#N | 1900 | Active |  | > 10 | 100 |  | 
13 | CC1(C)C(=O)N(c2ccc(C#N)c(C(F)(F)F)c2)C(=S)N1CCCS(N)(=O)=O | 400 | inactive | > 10 | > 10 | 95 |  | 
14 | CC1(C)C(=O)N(c2ccc(C#N)c(C(F)(F)F)c2)C(=S)N1CCCC(N)=O | 480 | inactive | 3.6 | > 10 |  |  | 
15 | Cc1cc(N2C(=O)C(C)(C)N(CCCS(N)(=O)=O)C2=S)ccc1C#N | > 1000 | inactive |  | > 10 | 94 |  | 
16 | CC1(C)C(=O)N(c2ccc(C#N)c(C(F)(F)F)c2)C(=S)N1CCCC(=O)O | 3900 | inactive | > 10 | > 10 | 97 |  | 
17 | CC1(C)C(=O)N(c2ccc(C#N)c(C(F)(F)F)c2)C(=S)N1CCCS(=O)(=O)O | > 1000 | Active | > 10 |  |  |  | 
18 | Cc1cc(C#N)c(C(F)(F)F)cc1N1C(=O)C(C)(C)N(CCCS(N)(=O)=O)C1=S | > 5000 |  |  | > 10 | 91 |  | 
